The target of series [1] is hMcl-1(172–323) Lys234Ala (Homo sapiens, UniProt Q07820, K234A). Briefly: SDS gel electrophoresis, Lys234Ala mutant. The class given is binding. The following applies: 100 μM compound, 7 h. In short, it runs like this:
(§1)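 Wild-type, His224Ala, His252Ala or Lys234Ala hMcl-1(172–323) (10 μM) was incubated with or without 100 μM test agent in 50 mM phosphate pH 7.5, 150 mM NaCl, 1% DMSO. Samples ran on 12% Bis-Tris SDS-PAGE with MOPS running buffer and protein stain. Mutants were sampled at 7 h. Wild type was also sampled over a time course, and complex formation was estimated qualitatively from the gel.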

Series [2] deals with T1, hMcl-1(172–323) (Homo sapiens, UniProt Q07820). Briefly: LC-MS analysis of covalent complex. Format: binding. The following applies: 10 μM protein, 100 μM compound, 7 h, room temperature.
T1 sequence (Q07820 172-323): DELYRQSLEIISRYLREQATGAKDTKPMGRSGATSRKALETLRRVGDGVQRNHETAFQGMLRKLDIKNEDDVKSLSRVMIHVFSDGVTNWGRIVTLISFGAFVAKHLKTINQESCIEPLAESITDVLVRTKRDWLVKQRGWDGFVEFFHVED
In series [3] the target is hMcl-1(172–323) His224Ala (Homo sapiens, UniProt Q07820, H224A). Briefly: SDS gel electrophoresis, His224Ala mutant. The following applies: 100 μM compound, 7 h. The class given is binding. In short, it runs like this:
as §1

Series [4] concerns the target hMcl-1(172–323) His252Ala (Homo sapiens, UniProt Q07820, H252A). Briefly: SDS gel electrophoresis, His252Ala mutant. The class given is binding. The following applies: 100 μM compound, 7 h. An outline of the steps: as §1
Series [5] deals with His224Ala hMcl-1(172–323) (Homo sapiens, UniProt Q07820, H224A). The experiment in a line: LC-MS analysis of covalent complex, His224Ala mutant. Format: binding. The following applies: 10 μM protein, 100 μM compound, 7 h.
Chain of His224Ala hMcl-1(172–323) (Q07820 172-323 H224A): as the sequence (Q07820 172-323) above, with H53A counted along it
The target of series [6] is T2, 6×His-tagged hMcl-1(172–323) (Homo sapiens, UniProt Q07820). Briefly: DELFIA displacement assay. Format: binding. An outline of the steps:
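6×His-tagged hMcl-1(172–323) (16 nM) in a heterogeneous DELFIA format. The test agent displaces a biotinylated BIM BH3 reference peptide. Test agent was preincubated with protein for a fixed time (2 h for the peptide series) before dose–response measurement. IC50 was taken from the dose–response curves, and the ratio line is the ratio of these IC50 values.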

Series [7] has as its target T1, hMcl-1(172–323). The experiment in a line: SDS gel electrophoresis, covalent adduct formation. The following applies: 10 μM protein, 100 μM compound. The class given is binding. An outline of the steps:
as §1

Series [8] in a line: Plasma stability by 1D 1H NMR. The class given is in vitro ADME. The following applies: human plasma in PBS.
Series [9] can be described thus: Chemical stability in aqueous buffer by 1D 1H and 19F NMR. The following applies: 100 μM in 50 mM phosphate pH 7.5, 150 mM NaCl; up to 48 h. Format: physicochemical. An outline of the steps: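 Test compound at 100 μM in 50 mM phosphate pH 7.5, 150 mM NaCl. 1D 1H spectra were collected at set time points, and 19F 1D spectra were recorded in the same buffer at various time points on a 600 MHz instrument. Stability was judged from changes in the spectra over time.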

Series [10] relates to 6×His-hBfl-1(1–149). The experiment in a line: DELFIA displacement assay against hBfl-1. The following applies: same experimental conditions as the hMcl-1 DELFIA assay. The class given is binding, human.
In series [11] the target is hMcl-1 (Homo sapiens, UniProt Q07820). The experiment in a line: Kinetic measurements with the DELFIA assay. The class given is binding. In short, it runs like this: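 In the DELFIA format, wells with 16 nM Mcl-1 and 1:2000 Eu–N1 anti-6×His antibody were incubated 2 h, then with test compound for 0, 2, 5, 10, 20 and 40 min. Wells were washed three times and given enhancement solution for 10 min, then Eu fluorescence was read (excitation 340, emission 615). kobs came from the slope of % inhibition versus time, plotted against concentration and fitted hyperbolically to give KI and kinact.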
Chain of hMcl-1 (Q07820 172-323): as the sequence (Q07820 172-323) above

Series [12] addresses T2, 6×His-tagged hMcl-1(172–323). The following applies: against hMcl-1; previously identified minimal binding peptide; cited from earlier work.

The source of these data is article PMC11613628 (Journal of Medicinal Chemistry, 2024).

Entries after “also recorded” stand apart in the source; their conditions may differ. Like-named read-outs stand apart in the source and are kept apart here. Where a SMILES comes first, the peptide text is derived from it. Bridges are numbered along the chain shown (N, C = ends). [ ]: non-standard residue; d: D form. Tyr(SO2F) = N[C@@H](Cc1ccc(OS(=O)(=O)F)cc1)C(=O)O; S5 = C=CCCC[C@](C)(N)C(=O)O Bounds are passed on as bounds.

T2 sequence (Q07820 172-323): as above
Chain of hMcl-1(172–323) His252Ala (Q07820 172-323 H252A): as the sequence (Q07820 172-323) above, with H81A counted along it
Chain of hMcl-1(172–323) Lys234Ala (Q07820 172-323 K234A): as the sequence (Q07820 172-323) above, with K63A counted along it
Chain of hMcl-1(172–323) His224Ala (Q07820 172-323 H224A): as the sequence (Q07820 172-323) above, with H53A counted along it

One may read the IC50 as the point on the concentration scale where inhibition reaches its midpoint. With `CC[C@H](C)[C@H](NC(C)=O)C(=O)N[C@@H](C)C(=O)N[C@@H](CCC(=O)O)C(=O)N[C@@H](CCC(N)=O)C(=O)N[C@@H](CC(C)C)C(=O)N[C@@H](CCCNC(=N)N)C(=O)N[C@@H](CCCNC(=N)N)C(=O)N[C@H](C(=O)NCC(=O)N[C@@H](CC(=O)O)C(=O)N[C@@H](CCCNC(=N)N)C(=O)N[C@@H](Cc1ccc(OS(=O)(=O)F)cc1)C(N)=O)[C@@H](C)CC` [compound 6] (Ac-IAEQLRRIGDR[Tyr(SO2F)]-NH2), the “band shift (stable adduct)” value in [1] is given as “band shifts”; in series [3], “not with the His224Ala mutant”; in series [4], “band shifts”; in series [7] (7 h incubation) it was “band shift”. Besides, the figures for the “covalent adduct by mass spectrometry” value in series [2] and in series [5] were “forms a stable 1:1 complex” and “no MW increase was observed”, respectively. In addition, the IC50 in series [6] worked out at 8.1 nM.
In general, kinact/KI refers to the maximal inactivation rate divided by the concentration that gives half of it. As to `CC[C@H](C)[C@H](NC(C)=O)C(=O)N[C@@H](C)C(=O)N[C@@]1(C)CCC/C=C\CCC[C@@](C)(C(=O)N[C@H](C(=O)NCC(=O)N[C@@H](CC(=O)O)C(=O)N[C@@H](CCCNC(=N)N)C(=O)N[C@@H](Cc2ccc(OS(=O)(=O)F)cc2)C(N)=O)[C@@H](C)CC)NC(=O)[C@H](CCCNC(=N)N)NC(=O)[C@H](CC(C)C)NC(=O)[C@H](CCC(N)=O)NC1=O` [compound 9] (Ac-IA[S5]QLR[S5]IGDR[Tyr(SO2F)]-NH2; staple (Z) 3-7), the “plasma stability” value in series [8] (8 h) is on record as “remains mostly intact”. Moreover, the “remaining after incubation in plasma” value in [8] (24 h) was ~40%. For the same molecule, the “chemical stability in aqueous buffer” value in series [9] was “No significant spectral changes were observed; also recorded: did not observe any degradation”. Moreover, the “covalent adduct by mass spectrometry” value in series [2] is “corresponding to the anticipated mass of the covalent adduct”. Also, the “times less active against hBfl-1(1–149) than hMcl-1” value in series [10] was ~160 times. Also, the “covalent adduct by mass spectrometry” value in series [5] is reported as “could not form a covalent adduct”. Besides, the IC50 in series [6] came out at 5.8 ± 0.9 nM. Further, in series [7] (qualitative from gel), the “time to approximately 50% complex formation” value is reported as ~1 h and the “time to complete (or nearly complete) adduct formation” value is recorded as ≤ 4 h. Besides, the kinact/KI in [11] was 67000 ± 3e+07 M⁻¹ s⁻¹.
For IAEQLRRIGDRF, in [12], the IC50 was 250 nM.
